According to ChEMBL document CHEMBL4699407, “Isoquinoline thiosemicarbazone displays potent anticancer activity with in vivo efficacy against aggressive leukemias” (RSC Med Chem, 2020):
Calls of active or inactive are those of the source. The rule behind the calls is not given here.

Columns and labels:
MIA PaCa-2 [1] = assay: Induction of apoptosis in human MIA PaCa-2 cells assessed as increase in necrotic cells at 25 nM in presence of Cu2+ and ATRi incubated for 72 hrs by annexin V and propidium iodide staining based flow cytometry analysis relative to control; format: functional
Procedure, shortened: (§1)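 Cells given 25 nM compound with or without 20 μM Cu(II) and/or the ATR inhibitor VE-822 at 250 nM for 72 h. Stained with annexin V-FITC and propidium iodide, then analysed on a five-laser flow cytometer to score viable, early apoptotic, late apoptotic and necrotic fractions against vehicle.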

MIA PaCa-2 [2] = assay: Cytotoxicity against human MIA PaCa2 cells assessed as reduction in cell viability in presence of Cu2+ incubated for 72 hrs by cell titer-glo luminescent cell viability assay; format: functional, cell-based; conditions: MIA PaCa-2, 72 h
Procedure, shortened: (§2)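 Cells were grown in DMEM or RPMI with 10% FBS, without antibiotics, at 37 °C, 20% O2, 5% CO2. Adherent lines were seeded at 500 cells/well. Serially diluted compound was given with 20 μM Cu(II) (CuCl2) for 72 h; leukemia models received pre-formed 1:1 copper complex. ATP was read by CellTiter-Glo luminescence. IC50 is relative to DMSO-treated cells.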

MOLT-4 = assay: Cytotoxicity against human MOLT-4 cells assessed as reduction in cell viability in presence of Cu2+ incubated for 72 hrs by cell titer-glo luminescent cell viability assay; format: functional, cell-based; conditions: MOLT-4, 72 h; procedure, shortened: as §2
SW1990 = assay: Cytotoxicity against human SW1990 cells assessed as reduction in cell viability in presence of Cu2+ incubated for 72 hrs by cell titer-glo luminescent cell viability assay; format: functional, cell-based; conditions: SW1990, 72 h; procedure, shortened: as §2
[3] = Cytotoxicity against human A13A cells assessed as reduction in cell viability in presence of Cu2+ incubated for 72 hrs by cell titer-glo luminescent cell viability assay; format: functional, cell-based; procedure, shortened: as §2
MIA PaCa-2 [4] = assay: Induction of apoptosis in human MIA PaCa-2 cells assessed as increase in late apoptotic cells at 25 nM in presence of Cu2+ and ATRi incubated for 72 hrs by annexin V and propidium iodide staining based flow cytometry analysis relative to control; format: functional; procedure, shortened: as §1
MIA PaCa-2 [5] = assay: Induction of ROS generation in human MIA PaCa-2 cells at 25 nM in presence of Cu2+ incubated for 24 hrs by CM-H2DCFDA staining based flow cytometry analysis; format: functional, cell-based
Procedure, shortened: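 Treated with 25 nM compound ± 20 μM Cu(II) for 24 h. Cells loaded with 5 μM CM-H2DCFDA for 30 min, spun at 450g for 4 min, and returned to medium containing compound and/or Cu(II) for 30 min. Then spun, resuspended in PBS and read by flow cytometry as mean fluorescence intensity. Mean ± SD, n = 2, Student t-test.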

MIA PaCa-2 [6] = assay: Induction of apoptosis in human MIA PaCa-2 cells assessed as increase in necrotic cells at 25 nM incubated for 72 hrs by annexin V and propidium iodide staining based flow cytometry analysis relative to control; format: functional; procedure, shortened: as §1
MIA PaCa-2 [7] = assay: Induction of DNA damage in human MIA PaCa-2 cells assessed as decrease in GTP level at 25 nM in presence of Cu2+ incubated for 48 hrs by LC-MS/MS analysis; format: functional, cell-based
Procedure, shortened: (§3)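 MIAPACA2 cells were given 25 nM compound plus 20 μM Cu(II) for 48 h in glucose-free DMEM with 10% dialyzed FBS and 11 mM [U-13C6]glucose. Nucleotide pools were quantified by LC-MS/MS with multiple reaction monitoring. Mean ± SD, n = 3, two-way ANOVA with Bonferroni correction.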

MIA PaCa-2 [8] = assay: Induction of apoptosis in human MIA PaCa-2 cells assessed as reduction in viable cells at 25 nM in presence of Cu2+ and ATRi incubated for 72 hrs by annexin V and propidium iodide staining based flow cytometry analysis relative to control; format: functional; procedure, shortened: as §1
MIA PaCa-2 [9] = assay: Induction of apoptosis in human MIA PaCa-2 cells assessed as increase in caspase 3 cleavage at 10 nM in presence of Cu2+ incubated for 48 hrs by immunoblot assay; format: functional, cell-based
Procedure, shortened: (§4)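 Treated with 10 nM compound plus 20 μM Cu(II). Lysed in RIPA buffer with protease and phosphatase inhibitors, then sonicated and centrifuged at 20 000g, 4 °C. Protein measured by micro BCA, and equal amounts run on bis-tris gels. Primary antibodies in 5% BSA/TBST; HRP-linked anti-rabbit or anti-mouse secondaries at 1:2500. Chemiluminescent detection on film; representative blot.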

MIA PaCa-2 [10] = assay: Induction of DNA damage in human MIA PaCa-2 cells assessed as increase in CHEK1 phosphorylation at 10 nM in presence of Cu2+ incubated for 48 hrs by immunoblot assay; format: functional, cell-based; procedure, shortened: as §4
MIA PaCa-2 [11] = assay: Induction of apoptosis in human MIA PaCa-2 cells assessed as decrease in viable cells at 25 nM in presence of ATRi incubated for 72 hrs by annexin V and propidium iodide staining based flow cytometry analysis relative to control; format: functional; procedure, shortened: as §1
143B = assay: Cytotoxicity against human 143-BTK cells assessed as reduction in cell viability at 25 to 100 nM incubated for 48 hrs by trypan blue assay; format: functional, cell-based; conditions: dose nM 25-100, time 48.0 hrs
Procedure, shortened: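 143 BTK parental (WT) and ρ0 cells were exposed to the indicated compound concentrations plus 20 μM Cu(II) for 48 h. Viable cells were counted by trypan blue staining on a Vi-Cell counter. Mean ± SD, n = 2, Student t-test.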

Panc203 = assay: Cytotoxicity against human Panc203 cells assessed as reduction in cell viability in presence of Cu2+ incubated for 72 hrs by cell titer-glo luminescent cell viability assay; format: functional, cell-based; conditions: Panc203, 72 h; procedure, shortened: as §2
MIA PaCa-2 [12] = assay: Induction of apoptosis in human MIA PaCa-2 cells assessed as increase in late apoptotic cells at 25 nM incubated for 72 hrs by annexin V and propidium iodide staining based flow cytometry analysis relative to control; format: functional; procedure, shortened: as §1
YAPC = assay: Cytotoxicity against human YAPC cells assessed as reduction in cell viability in presence of Cu2+ incubated for 72 hrs by cell titer-glo luminescent cell viability assay; format: functional, cell-based; procedure, shortened: as §2
PANC-03-27 = assay: Cytotoxicity against human PANC-03-27 cells assessed as reduction in cell viability in presence of Cu2+ incubated for 72 hrs by cell titer-glo luminescent cell viability assay; format: functional, cell-based; conditions: PANC-03-27, 72 h; procedure, shortened: as §2
MIA PaCa-2 [13] = assay: Induction of apoptosis in human MIA PaCa-2 cells assessed as increase in early apoptotic cells at 25 nM incubated for 72 hrs by annexin V and propidium iodide staining based flow cytometry analysis relative to control; format: functional; procedure, shortened: as §1
MIA PaCa-2 [14] = assay: Cytotoxicity against human MIA PaCa2 cells assessed as reduction in cell viability at 25 nM in presence of Cu2+ and 2-DG incubated for 48 hrs by trypan blue assay; format: functional, cell-based
Procedure, shortened: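 MIAPACA2 cells were given 25 nM compound plus 20 μM Cu(II), with or without 2-deoxyglucose (2 mM), for 48 h. Viability was read by trypan blue staining on a Vi-Cell counter. Mean ± SD, n = 2, Student t-test.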

MIA PaCa-2 [15] = assay: Induction of DNA damage in human MIA PaCa-2 cells assessed as decrease in CTP level at 25 nM in presence of Cu2+ incubated for 48 hrs by LC-MS/MS analysis; format: functional, cell-based; procedure, shortened: as §3
MIA PaCa-2 [16] = assay: Induction of apoptosis in human MIA PaCa-2 cells assessed as increase in necrotic cells at 25 nM in presence of Cu2+ incubated for 72 hrs by annexin V and propidium iodide staining based flow cytometry analysis relative to control; format: functional; procedure, shortened: as §1

`CN(C)C(=S)NN=Cc1nccc2cc(F)ccc12` showed an Activity (MIA PaCa-2 [1]) of 4.72%, an IC90 (MIA PaCa-2 [2]) of 21.6 nM and an IC50 (MOLT-4) of 1 nM. The IC50 (SW1990) was 1 nM, the IC50 [3] was 1 nM and the Activity (MIA PaCa-2 [4]) was 42.7%. The Activity (MIA PaCa-2 [5]) was “Active”, the Activity (MIA PaCa-2 [6]) was 2.49% and the Activity (MIA PaCa-2 [7]) was “inactive”. The Activity (MIA PaCa-2 [8]) was 27.8%, the Activity (MIA PaCa-2 [9]) was “Active” and the Activity (MIA PaCa-2 [10]) was “Active”. For the same compound, the Activity (MIA PaCa-2 [11]) was 64.7%, the Activity (143B) was “Active” and the IC50 (Panc203) was 1 nM. For the same compound, the Activity (MIA PaCa-2 [12]) was 0.79%, the IC50 (YAPC) was 1 nM and the IC50 (PANC-03-27) was 1 nM. For the same compound, the Activity (MIA PaCa-2 [13]) was 1.85%, the Activity (MIA PaCa-2 [14]) was “Active” and the Activity (MIA PaCa-2 [15]) was “inactive”. The Activity (MIA PaCa-2 [16]) was 4.86%.
